Source: PubChem (The Scripps Research Institute Molecular Screening Center)
Compounds with a hit are over-represented: about 3% of the library has one in this group of screens.
5HT1E antag: 5-HT1E (human) receptor antagonism | P28566 | CHO 5-HT1E Ga15 NFAT-bla reporter, FRET, antagonist | inhibition, % at 6 µM | hit rate 0.99% among 65,000;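 active = inhibition above a set limit, the mean inhibition across every tested compound plus 3 SD, cut at about 29% in these data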;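 note: signal is the 460 over 535 nm emission ratio of beta-lactamase substrate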
Target sequence (P28566 whole entry, looked up): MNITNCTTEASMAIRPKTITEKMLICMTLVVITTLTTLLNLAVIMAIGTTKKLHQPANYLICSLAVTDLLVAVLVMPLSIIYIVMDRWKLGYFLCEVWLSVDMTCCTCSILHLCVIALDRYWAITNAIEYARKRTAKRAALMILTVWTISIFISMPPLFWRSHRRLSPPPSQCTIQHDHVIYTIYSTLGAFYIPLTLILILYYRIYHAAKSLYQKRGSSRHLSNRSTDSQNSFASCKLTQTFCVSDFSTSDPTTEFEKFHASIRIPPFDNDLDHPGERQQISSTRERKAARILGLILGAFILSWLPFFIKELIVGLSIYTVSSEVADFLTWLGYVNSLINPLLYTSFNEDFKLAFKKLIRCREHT
5HT1a ag: 5-HT1a (human) receptor agonism; P08908; CHO 5-HT1a Ga15 NFAT-bla reporter, FRET ratio; 0% basal, 100% maximal reference agonist; activation, % at 10 µM; hit rate 0.56% among 65,000; AID 567;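 active = activation above the screen-wide mean activation plus 3 SD, cut at about 19% in these data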
S1P1 ag-PAM: S1P1 (human) agonism or agonism potentiation | P21453 | S1P1 CRE-bla cells, forskolin, beta-lactamase FRET, potentiator mode; S1P1 agonist co-added at EC20, 2 nM; 100% = saturating reference agonist, 0% = basal | activation, % at 9.5 µM | hit rate 0.57% among 56,000 | AID 449;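 active = activation above a cutoff set at the mean activation of all tested compounds plus 3 SD, cut at about 54% in these data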;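 note: forskolin at 4 µM as EC80 and the EC20 agonist is SEW2871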
S1P3 agonist: S1P3 (human) receptor agonism | hit rate 0.1% among 60,000 | activation, % at 4.5 µM | S1P3 NFAT-BLA reporter cells, FRET ratio; relative to 1 µM S1P, basal subtracted | AID 373;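 active = activation above the screen-wide mean plus 3 SD, cut at about 4.5% in these data, passing the limit was not always enough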
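Measure – % activation relative to 1 µM S1P (100%), per plate · System – stable CHO line with human S1P3, Gα16, NFAT-BLA reporter · Timing – cells plated overnight, compound 4 h 37 °C, substrate 2 h RT · Technique – fluorescent BLA substrate, ex 405 nm, em 460/535 nm ratio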
HTR1E agonist: agonists of human 5-HT1E serotonin receptor; P28566; activation, % at 6 µM; hit rate 0.69% among 65,000; CHO 5-HT1E Ga15 NFAT-bla reporter, FRET; 0% DMSO wells, 100% control agonist wells;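 active = activation above a set limit, the screen-wide mean activation plus 3 SD, cut at about 8.5% in these data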
5HT1a antag: blocks the human serotonin 5-HT1a receptor; inhibition, % at 10 µM; CHO 5-HT1a Ga15 NFAT-bla reporter, antagonist mode; P08908; AID 612; hit rate 0.68% among 62,000;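 active = inhibition above the mean of all tested compounds plus 3 SD, cut at about 43% in these data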;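 note: receptor stimulated by 5-CT agonist at 100 nM near EC80; beta-lactamase reporter measured by ratiometric fluorescence of a cleavable substrate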
Each line names hits and unclear results; the compound was inactive in the other large screens.

CCCOc1ccccc1C1C(C(=O)OC)=CN(C(C)C)C=C1C(=O)OC	none
COc1ccc2[nH]c(C)c(CCN3C(=O)OC(C)(C)C3(C)O)c2c1 (centres undefined)	none
OCC#Cc1cnc2ccccc2c1	none
Cc1ccccc1-c1nc(CN2CCC(C(=O)NCCCN3CCOCC3)CC2)c(C)o1	none
Cc1oc(-c2ccc(Cl)cc2)nc1CN1CCCC(C(=O)NCc2ccccn2)C1 (centres undefined)	none
CC(C)[C@H](NC(=O)OC(C)(C)C)c1nnc(SCC(=O)Nc2ccc(Br)cc2)o1	S1P1 ag-PAM 60.8
CC1(C(=O)O)CCC(C(=O)Nc2ccc(S(N)(=O)=O)cc2)C1(C)C (centres undefined)	none
CCOc1ccc(-c2nnc(-c3cccnc3)o2)cc1OCC	S1P1 ag-PAM 89
O=C(Nc1ccc(NC(=O)c2ccco2)nc1)c1ccccn1	HTR1E agonist 34 (no result: S1P1 ag-PAM, S1P3 agonist)
N#Cc1c(N)n(CCOC(=O)c2cccc(Br)c2)c2nc3ccccc3nc12	5HT1a ag 31 (no result: 5HT1a antag)
O=C(C1CCC1)N1CCc2cc(S(=O)(=O)Nc3ccc4c(c3)OCCO4)ccc21	S1P1 ag-PAM 115
CCN(CC)S(=O)(=O)c1ccc2c(c1)c(=O)c(C(=O)N1CCN(c3ccccc3)CC1)cn2C	none
CCCCS(=O)(=O)NC1=NCN(C2CCN(Cc3ccccc3)CC2)CN1	none
Cc1nn2c(C(F)(F)F)cc(-c3ccc(Cl)cc3)nc2c1C(=O)N1CCOCC1	HTR1E agonist 38
COc1cccc(-c2cc(C(=O)N3CCN(C(c4ccccc4)c4ccccc4)CC3)no2)c1	5HT1a antag 51.8
O=C(Cn1c(CN2CCCCC2)nc2ccccc2c1=O)NCc1ccco1	none
COC(=O)c1[nH]c2cc(C)ccc2c1NC(=O)CN1CCCc2ccccc21	5HT1a ag 265
Cc1cccc(NC(=O)C2CCCN(C(=O)Nc3ccccc3)C2)c1C (centres undefined)	HTR1E agonist 88
C=CCn1c(N)c(C(=O)Nc2ccccc2)c2nc3ccccc3nc21	5HT1a ag 27 (no result: 5HT1a antag)
CC1CC(N(C(=O)c2ccco2)c2ccccc2)c2ccccc2N1 (centres undefined)	HTR1E agonist 16
CCCOC(=O)NC(CC)COC(=O)Nc1cc(C)ccc1C (centres undefined)	none
CCCNS(=O)(=O)c1ccc(CCC(=O)N2CCC(C)CC2)cc1	none (no result: S1P1 ag-PAM, S1P3 agonist)
CC1(C)CC(=O)C(C=NCc2ccc3c(c2)OCO3)=C(O)C1	none
CC1CCN(C(=O)CSc2nc3cccnc3n2C)CC1	5HT1a ag 89.2
Cc1nn(-c2ccc(Cl)cc2)c2[nH]c(=O)c(CNCc3ccc4c(c3)OCO4)cc12	none
COc1ccc(C(=O)n2nc(-c3ccccc3)nc2N)cc1OC	none
CCN(CC)S(=O)(=O)c1ccc(F)c(C(=O)NCCC(C)C)c1	none
c1ccc(NCCCNc2ccccc2)cc1	none
O=C(CSc1nnc(-c2c[nH]c3ccccc23)o1)N(Cc1ccccc1)c1ccc(F)cc1	S1P1 ag-PAM 107
CSC1=NCCN1C(=O)c1ccc2c(c1)OCO2	none
FC(F)(F)c1cccc(N2CCN(Cc3ccoc3)CC2)c1	HTR1E agonist 13.9 (no result: S1P1 ag-PAM)
COC(=O)c1cc2ccsc2n1CC(=O)Nc1cc(Cl)ccc1OC	5HT1a antag 52
O=C(NCc1cccnc1)c1cccc2c1C(=O)N(C1CCCCC1)C2	none
O=C(NCCCN1CCCCC1)C1CCC(=O)N1CCc1ccccc1 (centres undefined)	none
O=C(c1ccco1)N1CCN(/C(=N/S(=O)(=O)c2cccs2)c2ccccc2Cl)CC1	5HT1a ag 29.2
O=C(NC(=O)N1CCN(c2cccc(Cl)c2)CC1)c1ccccc1	HTR1E agonist 14
CCCn1c(NC(=O)c2cccc(S(=O)(=O)N3CCCC3)c2)nc2ccccc21	S1P1 ag-PAM 73.5, 5HT1a antag 49.6
Cc1nc(NCCCn2ccnc2)c2oc3ccccc3c2n1	5HT1E antag 32.5
COc1ccccc1C(=O)NCCCN1CCCC1=O	none
CCC1CCCCN1C(=O)CSc1nnc(-c2ccco2)o1 (centres undefined)	none
CC(OCC(O)CN(C)CCOc1ccccc1)c1ccc(Cl)cc1 (centres undefined)	none
COc1ccc2c(c1)sc1nc(-c3ccccc3)cn12	5HT1E antag 75, 5HT1a antag 65
Cc1csc(NC(=O)C(Cc2ccccc2)n2cccc2)n1 (centres undefined)	S1P1 ag-PAM 81.2
Cc1ccc(C(=O)N2CCN(c3cccc(Cl)c3)CC2)cc1C	none
CC1(C)CC(=O)c2cc(OCC(=O)NCc3cccnc3)ccc2O1	none
N#Cc1c(-c2ccco2)cc(C2CC2)nc1N	none (no result: 5HT1a antag)
Cc1nc(N2CCN(C)CC2)c2c(C)c(C(=O)Nc3ccc(F)cc3)sc2n1	HTR1E agonist 20.3 (no result: S1P1 ag-PAM, S1P3 agonist)
Clc1cccc(N2CCN(CCNc3nc4ccccc4n4cnnc34)CC2)c1	HTR1E agonist 8.9
COC(=O)C1=CN(C(C)C)C=C(C(=O)OC)C1c1cccc(OC)c1	5HT1a ag 23
Cc1noc(C)c1CSCC(=O)N1CCN(c2ccc(F)cc2)CC1	none
O=C(Nc1ccc(F)cc1)N1CCN(c2nc3ccccc3s2)CC1	HTR1E agonist 12
CCCC(=O)c1ccc(N2CCN(C(=O)c3ccccc3Br)CC2)c(F)c1	S1P1 ag-PAM 98
Cc1cccc(N2CCN(C(=O)c3ccncc3)CC2)c1C	HTR1E agonist 19 (no result: S1P1 ag-PAM)
Cn1c(=O)[nH]c(=O)c2c1nc(Br)n2CCCSc1nc2ccccc2o1	5HT1E antag 33.9
COc1ccc(-c2noc(-c3cc(C)cc(C)c3)n2)cc1OC	S1P1 ag-PAM 106
CC(C)CNC(=O)C1CCN(c2ccc(S(=O)(=O)N3CCOCC3)cc2Cl)CC1	none
COC(=O)/C=C/S(=O)(=O)c1ccc(NC(C)=O)cc1	5HT1E antag 67, 5HT1a antag 82
COc1cc2c(cc1OC)CN(C(=O)COc1ccc(C#N)cc1)CC2	none
O=C(c1ccc2c(c1)OCCO2)C1CCN(S(=O)(=O)c2ccc(F)cc2)CC1	none
O=C(Nc1ccc(N2CCOCC2)c(Cl)c1)c1c(F)c(F)c(F)c(F)c1F	none (no result: S1P1 ag-PAM)
CCc1ccc(CCC(=O)Nc2sc3c(c2C#N)CCCC3)o1	5HT1E antag 53, 5HT1a antag 61 (no result: S1P1 ag-PAM)
O=C(CSc1nnc(-c2ccc(O)cc2)o1)N1CCOCC1	none
CCCc1cc(=O)[nH]c(Nc2ccc(N3CCCCC3)cc2)n1	none
CSc1ccc(C2C(C#N)=C(N)N(c3ccccc3)C3=C2C(=O)CCC3)cc1 (centres undefined)	5HT1a antag 43 (no result: S1P1 ag-PAM, S1P3 agonist)
CCOC(=O)c1[nH]c(C)c(C(=O)Nc2cc(Cl)ccc2C)c1C	5HT1E antag 44
